Activity calls are given as the source filed them.
Experiments:
[1] = tested on: Mus musculus; assay: Anticonvulsant activity in ip dosed mouse assessed as protection against maximal electroshock-induced seizures; type: functional
Summary of the method: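 KunMing mice, 18–22 g, compounds in DMSO, given i.p. at a range of doses, groups of 10. MES test per NIH ADD program. Read-out was seizure protection, with at least three points in the 10–90% range.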

[2] = tested on: Mus musculus; assay: Anticonvulsant activity in mouse assessed as protection against maximal electroshock-induced seizures at 30 mg/kg, ip measured after 4 hrs; type: functional, organism-based; parameters: dose 30 mg/kg
Summary of the method: (§1)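 Phase-I MES screen in KunMing mice, 18–22 g. Compounds dissolved in DMSO and given i.p. at 30, 100 or 300 mg/kg. The MES test followed the NIH ADD protocol and was read at 0.5 h and 4 h after dosing. Six mice per group, scored as number protected/number tested.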

[3] = tested on: Mus musculus; assay: Anticonvulsant activity in mouse assessed as protection against maximal electroshock-induced seizures at 100 mg/kg, ip measured after 0.5 hrs; type: functional, organism-based; parameters: dose 100 mg/kg; summary of the method: as §1
[4] = tested on: Mus musculus; assay: Anticonvulsant activity in mouse assessed as protection against maximal electroshock-induced seizures at 100 mg/kg, ip measured after 4 hrs; type: functional, organism-based; parameters: dose 100 mg/kg; summary of the method: as §1
[5] = organism: Mus musculus; assay: Protective index, ratio of TD50 for mouse by rotarod test to ED50 for mouse by MES test; type: functional
[6] = tested on: Mus musculus; assay: Anticonvulsant activity in mouse assessed as protection against maximal electroshock-induced seizures at 300 mg/kg, ip measured after 4 hrs; type: functional, organism-based; parameters: dose 300 mg/kg; summary of the method: as §1
[7] = Neurotoxicity in ip dosed mouse assessed as time spent on rotarod by rotarod test; type: toxicity, organism-based; conditions: in vivo
Summary of the method: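 Rotarod neurotoxicity in KunMing mice, 18–22 g, compounds in DMSO given i.p. Mice were pretrained on a 3.2 cm diameter rod at 10 rpm. Toxicity was defined as failure to stay on the rod for at least 1 min in each trial.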

[8] = tested on: Mus musculus; assay: Anticonvulsant activity in mouse assessed as protection against maximal electroshock-induced seizures at 10 mg/kg, ip measured after 4 hrs; type: functional, organism-based; parameters: dose 10 mg/kg
[9] = tested on: Mus musculus; assay: Anticonvulsant activity in mouse assessed as protection against maximal electroshock-induced seizures at 30 mg/kg, ip measured after 0.5 hrs; type: functional, organism-based; parameters: dose 30 mg/kg; summary of the method: as §1
[10] = tested on: Mus musculus; assay: Anticonvulsant activity in mouse assessed as protection against maximal electroshock-induced seizures at 10 mg/kg, ip measured after 0.5 hrs; type: functional, organism-based; parameters: dose 10 mg/kg
[11] = tested on: Mus musculus; assay: Anticonvulsant activity in mouse assessed as 3-mercaptopropionic acid-induced death at 30 mg/kg, ip administered 30 mins before 3-mercaptopropionic acid challenge measured after 0.5 hrs; type: functional; conditions: route intraperitoneal
Summary of the method: (§2)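 KunMing mice (18–22 g) in groups of 10 received the test agent, dissolved in DMSO, i.p. 30 min before challenge. The challenge was 3-mercaptopropionic acid, 60 mg/kg in saline, given s.c. Mice were then held in individual cages and observed for 0.5 h for seizures and death.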

[12] = tested on: Mus musculus; assay: Anticonvulsant activity in mouse assessed as 3-mercaptopropionic acid-induced tonic seizures at 30 mg/kg, ip administered 30 mins before 3-mercaptopropionic acid challenge measured after 0.5 hrs; type: functional; conditions: route intraperitoneal; summary of the method: as §2
[13] = tested on: Mus musculus; assay: Anticonvulsant activity in mouse assessed as bicuculline-induced tonic seizures at 30 mg/kg, ip administered 30 mins before bicuculline challenge measured after 0.5 hrs; type: functional; conditions: route intraperitoneal
Summary of the method: (§3)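 Bicuculline 2.7 mg/kg sc, injected 15–45 min after preparation, given 30 min after 30 mg/kg i.p. test compound. Mice, 10 per group, were isolated and watched for at least 30 min for clonic and tonic seizures and lethality.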

[14] = tested on: Mus musculus; assay: Anticonvulsant activity in mouse assessed as pentylenetetrazole-induced clonic seizures at 30 mg/kg, ip administered 30 mins before pentylenetetrazole challenge measured after 0.5 hrs; type: functional; conditions: route intraperitoneal
[15] = tested on: Mus musculus; assay: Anticonvulsant activity in mouse assessed as bicuculline-induced clonic seizures at 30 mg/kg, ip administered 30 mins before bicuculline challenge measured after 0.5 hrs; type: functional; conditions: route intraperitoneal; summary of the method: as §3
[16] = tested on: Mus musculus; assay: Anticonvulsant activity in mouse assessed as 3-mercaptopropionic acid-induced clonic seizures at 30 mg/kg, ip administered 30 mins before 3-mercaptopropionic acid challenge measured after 0.5 hrs; type: functional; conditions: route intraperitoneal
Summary of the method: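 Mice, 10 per group, dosed i.p. with 30 mg/kg. 30 min later they received 3-mercaptopropionic acid 60 mg/kg sc in saline. Each mouse was observed alone for 0.5 h for seizures.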

[17] = tested on: Mus musculus; assay: Anticonvulsant activity in mouse assessed as isoniazid-induced tonic seizures at 30 mg/kg, ip administered 30 mins before isoniazid challenge measured after 1 hr; type: functional; conditions: route intraperitoneal
[18] = tested on: Mus musculus; assay: Anticonvulsant activity in mouse assessed as pentylenetetrazole-induced tonic seizures at 30 mg/kg, ip administered 30 mins before pentylenetetrazole challenge measured after 0.5 hrs; type: functional; conditions: route intraperitoneal
[19] = tested on: Mus musculus; assay: Anticonvulsant activity in mouse assessed as isoniazid-induced clonic seizures at 30 mg/kg, ip administered 30 mins before isoniazid challenge measured after 1 hr; type: functional; conditions: route intraperitoneal
[20] = tested on: Mus musculus; assay: Anticonvulsant activity in mouse assessed as thiosemicarbazide-induced clonic seizures at 30 mg/kg, ip administered 30 mins before thiosemicarbazide challenge measured after 2.5 hrs; type: functional; conditions: route intraperitoneal
Summary of the method: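 Thiosemicarbazide challenge, 50 mg/kg i.p., given 30 min after 30 mg/kg i.p. test compound. Mice, 10 per group, were caged individually and observed for 2.5 h. Clonic and tonic seizures and lethality were recorded.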

[21] = tested on: Mus musculus; assay: Anticonvulsant activity in mouse assessed as thiosemicarbazide-induced tonic seizures at 30 mg/kg, ip administered 30 mins before thiosemicarbazide challenge measured after 2.5 hrs; type: functional; conditions: route intraperitoneal
Summary of the method: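 Mice (KunMing, 18–22 g, n = 10 per group) were pretreated i.p. with compound in DMSO. After 30 min, thiosemicarbazide was given at 50 mg/kg i.p. Animals were caged individually and observed for 2.5 h, and the number of clonic seizures, tonic seizures and deaths was recorded.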

[22] = tested on: Mus musculus; assay: Anticonvulsant activity in mouse assessed as bicuculline-induced death at 30 mg/kg, ip administered 30 mins before bicuculline challenge measured after 0.5 hrs; type: functional; conditions: route intraperitoneal
Summary of the method: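 Groups of 10 KunMing mice (18–22 g) were dosed i.p. with compound in DMSO. After 30 min they received bicuculline, 2.7 mg/kg s.c., injected within 15–45 min of preparation because of its instability. Mice were isolated and watched for at least 30 min, and clonic seizures, tonic seizures and lethality were recorded.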

SMILES | ED50 [1] [mg/kg] | Activity [2] | Activity [3] | Activity [4] | PI [5] | Activity [6] | TD50 [7] [mg/kg] | Activity [8] | also measured
Clc1ccccc1COc1ccc2c(c1)-c1nncn1CCO2 | 38.3 | inactive | Active | inactive | 2.4 | inactive | 91.3 | inactive | –
CCOc1ccc2c(c1)-c1nncn1CCO2 | > 100 | inactive | Active | inactive | – | inactive | – | inactive | –
COc1ccc(COc2ccc3c(c2)-c2nncn2CCO3)cc1 | > 100 | inactive | Active | inactive | – | inactive | – | inactive | –
Brc1ccccc1COc1ccc2c(c1)-c1nncn1CCO2 | 41.7 | inactive | Active | inactive | 2.6 | inactive | 110 | inactive | –
c1ccc(COc2ccc3c(c2)-c2nncn2CCO3)cc1 | 16.4 | inactive | Active | inactive | 4.6 | inactive | 76 | inactive | Activity [9]: Active
Brc1cccc(COc2ccc3c(c2)-c2nncn2CCO3)c1 | 25 | inactive | Active | inactive | 3.6 | inactive | 91.3 | inactive | –
CCCCCCCCOc1ccc2c(c1)-c1nncn1CCO2 | 11 | inactive | Active | inactive | 5.8 | inactive | 63.4 | inactive | Activity [10]: Active
Fc1cccc(COc2ccc3c(c2)-c2nncn2CCO3)c1 | 23.7 | inactive | Active | inactive | 3.2 | inactive | 76 | inactive | –
CCCCOc1ccc2c(c1)-c1nncn1CCO2 | 11 | inactive | Active | inactive | 4.2 | inactive | 45.6 | inactive | Activity [10]: Active
Clc1cccc(COc2ccc3c(c2)-c2nncn2CCO3)c1 | 82.2 | inactive | Active | inactive | 1.5 | inactive | 127 | inactive | –
CCCCCCOc1ccc2c(c1)-c1nncn1CCO2 | 10 | inactive | Active | inactive | 6 | inactive | 60 | inactive | Activity [10]: Active
Brc1ccc(COc2ccc3c(c2)-c2nncn2CCO3)cc1 | > 100 | inactive | Active | inactive | – | inactive | – | inactive | –
CCCOc1ccc2c(c1)-c1nncn1CCO2 | 19 | inactive | Active | inactive | 2.9 | inactive | 54.8 | inactive | –
CCCCCOc1ccc2c(c1)-c1nncn1CCO2 | 15.8 | inactive | Active | inactive | 3.8 | inactive | 60 | inactive | Activity [10]: Active
Cc1ccc(COc2ccc3c(c2)-c2nncn2CCO3)cc1 | > 100 | inactive | Active | inactive | – | inactive | – | inactive | –
CCCCCCCOc1ccc2c(c1)-c1nncn1CCO2 | 6.9 | inactive | Active | inactive | 9.5 | inactive | 65.7 | inactive | Activity [11]: 20%; Activity [12]: 0%; Activity [13]: 0%; Activity [14]: 80%; Activity [15]: 100%; Activity [16]: 100%; Activity [17]: 0%; Activity [9]: Active; Activity [18]: 0%; Activity [19]: 0%; Activity [20]: 100%; Activity [10]: Active; Activity [21]: 30%
Fc1ccc(COc2ccc3c(c2)-c2nncn2CCO3)cc1 | 27.4 | inactive | Active | inactive | 2.3 | inactive | 63.4 | inactive | –
NC(=O)N1c2ccccc2C=Cc2ccccc21 [CARBAMAZEPINE] | – | – | – | – | 6.4 | – | – | – | Activity [22]: 20%; Activity [12]: 0%; Activity [13]: 0%; Activity [14]: 100%; Activity [15]: 100%; Activity [16]: 100%; Activity [17]: 0%; Activity [18]: 0%; Activity [19]: 60%; Activity [20]: 100%; Activity [21]: 0%
Fc1ccccc1COc1ccc2c(c1)-c1nncn1CCO2 | 18 | inactive | Active | inactive | 5.1 | inactive | 91.3 | inactive | Activity [9]: Active
Clc1ccc(COc2ccc3c(c2)-c2nncn2CCO3)cc1 | 60 | inactive | Active | inactive | 1.8 | inactive | 110 | inactive | –
COc1ccc2c(c1)-c1nncn1CCO2 | > 100 | inactive | – | inactive | – | inactive | – | inactive | –
